Bioassay records deposited in PubChem by several laboratories.
PG9 Ab binder = PG9 antibody binding by small molecule; actives 0.43% (n = 360,000); inhibition, % at 6.7 µM; TR-FRET gp120-PG9 antibody binding; in the data active = inhibition above about 8.5%
beta cell repl = inducers of beta-cell replication in MIN6 cells. MIN6 cells proliferation, ATPlite luminescence, 48 h; cells starved in 0.2% serum; 100% = growth in 10% serum. proliferation, % at 10 µM. actives 0.29% (n = 330,000). AID 2380;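 active = compounds whose signal lies at least 3.5 SD above the mean of all wells on their plate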;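 also: 0% = DMSO-treated cells in low-serum medium and 100% = 10% serum control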
H9c2 TAG inh = triacylglycerol accumulation inhibition; H9c2 cells, Nile Red lipid (TAG) fluorescence; cells loaded with 200 µM oleic acid; actives 0.66% (n = 230,000); inhibition, % at 12.5 µM; AID 651582;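 active = pattern-corrected inhibition of lipid staining of at least 50% with the nuclear-stain viability signal not falling by more than 50%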;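 also: 0% = DMSO wells and 100% = triacsin C control wells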
NR1D1 modulator = Rev-erb alpha (human) modulation | P20393 | Rev-erbα–FITC-DNA binding, fluorescence polarization, 90 min | activity, % at 10 µM | actives 0.79% (n = 370,000) | AID 1259318;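 active = activity above about 14%, limit read from the data; passing the limit was not always enough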;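 also: 0% = DMSO wells with 35 nM protein and 100% = DMSO wells with 750 nM protein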
Target sequence (P20393 whole entry, looked up): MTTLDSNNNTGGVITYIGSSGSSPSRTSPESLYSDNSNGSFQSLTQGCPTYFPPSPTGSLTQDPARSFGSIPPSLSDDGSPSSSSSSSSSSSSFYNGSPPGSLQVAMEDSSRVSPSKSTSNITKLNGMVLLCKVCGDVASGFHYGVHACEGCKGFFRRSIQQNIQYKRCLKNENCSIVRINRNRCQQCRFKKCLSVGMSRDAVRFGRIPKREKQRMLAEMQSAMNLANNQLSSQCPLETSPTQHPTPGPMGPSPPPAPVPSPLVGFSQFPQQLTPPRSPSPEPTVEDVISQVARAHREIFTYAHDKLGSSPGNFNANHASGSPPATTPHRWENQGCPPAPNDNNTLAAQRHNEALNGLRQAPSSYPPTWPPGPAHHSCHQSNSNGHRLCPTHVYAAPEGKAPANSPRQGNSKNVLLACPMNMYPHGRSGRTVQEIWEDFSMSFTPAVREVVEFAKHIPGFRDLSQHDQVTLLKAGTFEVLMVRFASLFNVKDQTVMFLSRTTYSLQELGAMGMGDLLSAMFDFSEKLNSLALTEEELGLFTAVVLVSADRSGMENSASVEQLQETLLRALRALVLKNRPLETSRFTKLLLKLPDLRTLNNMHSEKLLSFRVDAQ
T cruzi repl = T. cruzi replication inhibition | AID 1885 | inhibition, % (test concentration not listed) | T. cruzi beta-gal in NIH3T3, luminescence, 90 h | actives 1.4% (n = 300,000);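 active = mean inhibition across valid replicates above about 55%, limit read from the data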;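 also: signal also drops with host cell toxicity which is not excluded here; 0% = plate median of DMSO wells and 100% = zero luminescence signal; higher percent means less beta-gal luminescence so fewer parasites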
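System – NIH/3T3 host cells with β-galactosidase reporter T. cruzi · Doses – single 50 nL compound addition per well in DMSO · Reagent – 5000 T. cruzi trypomastigotes/well · Medium – Low-serum DMEM with 2% FBS · Timing – ≥90 h infection period, 3 h prior cell attachment · Evaluation – parasite load inhibition, % · Technique – GalScreen luminescence, 60 min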
hiPSC survival = hiPSC single-cell survival enhancement | ATPlite luminescence; 100% = ROCK inhibitor wells, 0% = DMSO | survival enhancement, % at 20 µM | actives 0.044% (n = 360,000) | AID 602274; in the data active = survival enhancement above about 18%;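 also: cells exposed to compounds for 16 hours before the ATP read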
Starred values were filed as active, the others as inactive; · = no result given. This is a sample that favours compounds with a hit; in the whole collection about 2.9% have one here.

SMILES	PG9 Ab binder	beta cell repl	H9c2 TAG inh	NR1D1 modulator	T cruzi repl	hiPSC survival
COC(=O)c1c(C)[nH]c(O)c1C=Nc1ccc(C(C)C)cc1	-3	-4	-11	-1	58*	0
CCC(C)NC(=O)C1CCN(S(=O)(=O)c2cc([N+](=O)[O-])ccc2Cl)CC1 (centres undefined)	-2	-3	29	2	-7	0
CNC(=S)Nc1cccc(S(=O)(=O)NC2=NCCC2)c1	0	1	8	2	-7	1
COc1ccc(COc2cc(-c3cccc(OC)c3)nc3ccc(NC(C)=O)cc23)cc1	0	-3	-8	-9	68*	0
CCN(CC)CCNC(=O)Cc1c(C(=O)O)n(C)c2ccccc12	-1	-1	-8	-6	-1	5
CCc1cc2c(SCC(=O)c3ccccc3)ncnc2s1	1	2	-63	2	6	-2
Cc1ccc(-c2c[n+](Cc3cccc(Cl)c3)c3n2CCC3)cc1	-1	-4	4	-1	67*	0
CC(C)CCCCCCCCCCCCC(=O)NCC(=O)NC1C(C)OC(Nc2ncnc3nc[nH]c23)C(O)C1O (centres undefined)	-1	·	72*	-4	·	-2
O=C(Nc1ccc(-n2ccc(C(F)(F)F)n2)cc1)Nc1cccc(Cl)c1	0	-4	-21	4	62*	0
CC1=CC(C)=Nc2ccccc2N1	1	-4	·	-4	2	1
Cc1cc2cc(CNC(=O)c3cccc([N+](=O)[O-])c3)ccc2n1C	3	-2	13	3	25	2
CCCOc1ccc(F)cc1-c1cc(C(=O)NCc2ccccc2)[nH]n1	-1	·	-4	1	·	-3
CCCCCC[N+](C)(C)CC/C=C1/c2ccccc2Sc2ccc(Cl)cc21	0	-4	56*	0	46	1
COC(=O)C1=C(C)N(Cc2ccccc2)C(=NCC(C)C)N[C@H]1c1cccc(C(F)(F)F)c1	·	-6	·	·	·	-2
CSc1nc(C)c2c(n1)N(c1ccc(O)cc1)CC2	-2	-1	5	-3	-7	-1
COc1ccc(C(=O)CSc2nnc(-c3ccc(S(=O)(=O)N4CCOCC4)cc3)o2)cc1	3	0	·	14	28	-1
CCOC(=O)C1(CCOc2ccccc2)CCN(Cc2cc(OC)c3c(c2)OCO3)CC1	-2	-3	-25	-5	60*	-2
Cn1nnnc1Sc1ncnc2scc(-c3ccc(C#N)cc3)c12	-1	-7	64	-2	·	-1
COC(=O)c1ccc(CN2CCCC(CCC(=O)NCc3ccc(C)o3)C2)cc1 (centres undefined)	0	-4	0	3	69*	3
COC(=O)N/N=C/c1ccc([N+](=O)[O-])o1	-4	-2	-10	-3	55*	0
O=Cc1cn(-c2ccccc2)nc1-c1ccc2c(c1)OCCO2	-1	-2	9	1	·	0
CCOC(=O)c1c(C)[n+](-c2ccc(C)cc2)c(CC)c2cc(OC)c(OC)cc12	0	-3	·	3	55*	-1
O=C(N/N=C(\c1ccccc1)c1ccccn1)c1cccc([N+](=O)[O-])c1	·	-7	55*	·	58*	-4
Cc1cc(C)c2nc(N(CCCN(C)C)C(=O)c3ccc4c(c3)CCCC4)sc2c1	-1	-7	·	6	58*	·
Cc1ccc(Cl)cc1N1CCN(C2CCCCC2NS(=O)(=O)c2ccccc2)CC1 (centres undefined)	·	-3	·	·	42	0
CCCCN(CCCC)S(=O)(=O)c1ccc(NC(=O)c2ccc([N+](=O)[O-])cc2Cl)cc1	0	·	·	-1	79*	-2
COc1ccc(/C=C/C2=CCN(Cc3ccc(OC)cc3)CC2)cc1	-4	-5	·	8	58*	-1
